{"source": "paper PMC6880868", "about": "(Cancer cell, 2019)", "key": {"STAT3 [1]": {"target": "T1, STAT3 (Homo sapiens, UniProt P40763)", "test": "Pharmacodynamics: STAT3 protein in xenograft tumors", "format": "in vivo, NOD/SCID mice bearing human xenograft tumors"}, "STAT6": {"target": "STAT6 (Homo sapiens, UniProt P42226)", "sequence (P42226 113-658)": "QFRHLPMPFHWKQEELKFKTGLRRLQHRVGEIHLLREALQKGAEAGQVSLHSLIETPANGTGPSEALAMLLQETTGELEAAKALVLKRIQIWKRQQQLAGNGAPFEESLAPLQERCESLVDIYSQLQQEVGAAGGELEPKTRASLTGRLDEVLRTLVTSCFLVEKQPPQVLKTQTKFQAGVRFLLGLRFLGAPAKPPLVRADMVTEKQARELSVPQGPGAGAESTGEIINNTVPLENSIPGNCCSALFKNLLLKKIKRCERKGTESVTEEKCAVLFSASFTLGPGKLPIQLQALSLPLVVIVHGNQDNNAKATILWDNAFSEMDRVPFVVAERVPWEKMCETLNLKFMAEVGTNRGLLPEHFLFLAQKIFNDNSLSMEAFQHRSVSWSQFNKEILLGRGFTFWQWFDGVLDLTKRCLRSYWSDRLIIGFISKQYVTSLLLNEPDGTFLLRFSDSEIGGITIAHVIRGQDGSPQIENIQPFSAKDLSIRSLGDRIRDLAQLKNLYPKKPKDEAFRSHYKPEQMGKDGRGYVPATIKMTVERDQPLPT", "test": "Bio-Layer Interferometry binding, STAT6", "procedure,_shortened": "(§1)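 Purified recombinant human STAT proteins were biotinylated, then direct binding of the test compound was measured by Bio-Layer Interferometry to give Kd.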"}, "STAT3 protein": {"target": "STAT3 protein (Mus musculus, UniProt P42227)", "sequence (P42227 whole entry)": "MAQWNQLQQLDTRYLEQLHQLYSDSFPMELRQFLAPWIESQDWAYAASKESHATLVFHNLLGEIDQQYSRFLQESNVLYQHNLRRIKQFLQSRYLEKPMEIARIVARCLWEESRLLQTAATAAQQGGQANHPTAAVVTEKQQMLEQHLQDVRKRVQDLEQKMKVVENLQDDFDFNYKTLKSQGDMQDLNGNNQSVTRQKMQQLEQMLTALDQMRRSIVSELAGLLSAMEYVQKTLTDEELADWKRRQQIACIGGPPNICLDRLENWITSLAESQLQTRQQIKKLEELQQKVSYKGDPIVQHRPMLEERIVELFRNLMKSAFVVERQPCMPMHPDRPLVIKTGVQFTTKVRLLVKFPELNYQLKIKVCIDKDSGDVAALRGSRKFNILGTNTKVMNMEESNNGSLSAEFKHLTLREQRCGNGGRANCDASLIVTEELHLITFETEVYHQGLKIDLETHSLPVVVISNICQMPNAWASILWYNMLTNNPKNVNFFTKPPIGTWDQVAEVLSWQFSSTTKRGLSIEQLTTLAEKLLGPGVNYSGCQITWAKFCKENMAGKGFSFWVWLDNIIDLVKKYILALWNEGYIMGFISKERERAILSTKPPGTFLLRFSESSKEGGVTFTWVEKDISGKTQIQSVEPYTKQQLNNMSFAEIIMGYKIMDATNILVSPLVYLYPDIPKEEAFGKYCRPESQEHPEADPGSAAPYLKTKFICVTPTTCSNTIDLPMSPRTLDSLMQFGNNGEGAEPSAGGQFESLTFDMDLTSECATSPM", "test": "STAT3 degradation in murine cells", "format": "cell-based"}, "[2]": {"target": "DNA binding activity of STAT3 (Homo sapiens, UniProt P40763)", "sequence (P40763 whole entry)": "as the sequence (P42227 whole entry) above, with D760E counted along it", "test": "STAT3 DNA binding activity assay on nuclear extracts", "format": "cell-based", "conditions": "1 μM, 8 hr, MOLM-16 and SU-DHL-1", "procedure,_shortened": "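Nuclear extraction: cells were swelled 15 min on ice in hypotonic HEPES pH 7.9/10 mM KCl buffer with DTT and phosphatase/protease inhibitors. NP-40 was added (0.5% final), and nuclei were extracted 15 min at 4°C in 0.4 M NaCl HEPES buffer, then cleared at 5,000 × g. ELISA: 5 μg extract was bound 1 hr at room temperature in TransAM STAT ELISA wells. Wells then received STAT antibody (1:1000, 1 hr), HRP secondary (1 hr) and colour development.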"}, "[3]": {"test_system": "SU-DHL-1 and SUP-M2 cells", "test": "Annexin V apoptosis assay", "format": "cell-based, human", "conditions": "48 hr", "procedure,_shortened": "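Cells collected at the end of treatment, washed in cold PBS, stained with an Annexin V-FLUOS kit per the maker's protocol, and analysed by flow cytometry.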"}, "mutated STAT3 proteins [4]": {"target": "mutated STAT3 proteins (Homo sapiens, UniProt P40763, Y705F)", "sequence (Q96SW2 whole entry)": "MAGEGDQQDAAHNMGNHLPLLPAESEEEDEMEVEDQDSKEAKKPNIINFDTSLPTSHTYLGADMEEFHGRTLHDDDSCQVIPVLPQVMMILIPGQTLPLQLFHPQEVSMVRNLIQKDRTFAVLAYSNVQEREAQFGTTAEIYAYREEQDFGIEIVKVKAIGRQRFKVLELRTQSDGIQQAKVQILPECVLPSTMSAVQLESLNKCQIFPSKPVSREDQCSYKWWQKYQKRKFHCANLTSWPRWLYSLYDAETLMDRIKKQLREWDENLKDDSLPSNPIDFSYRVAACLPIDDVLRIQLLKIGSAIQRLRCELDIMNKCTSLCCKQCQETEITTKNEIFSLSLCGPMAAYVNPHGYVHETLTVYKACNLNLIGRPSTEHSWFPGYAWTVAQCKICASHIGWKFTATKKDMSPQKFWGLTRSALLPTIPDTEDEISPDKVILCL", "sequence (P40763 2-770 Y705F)": "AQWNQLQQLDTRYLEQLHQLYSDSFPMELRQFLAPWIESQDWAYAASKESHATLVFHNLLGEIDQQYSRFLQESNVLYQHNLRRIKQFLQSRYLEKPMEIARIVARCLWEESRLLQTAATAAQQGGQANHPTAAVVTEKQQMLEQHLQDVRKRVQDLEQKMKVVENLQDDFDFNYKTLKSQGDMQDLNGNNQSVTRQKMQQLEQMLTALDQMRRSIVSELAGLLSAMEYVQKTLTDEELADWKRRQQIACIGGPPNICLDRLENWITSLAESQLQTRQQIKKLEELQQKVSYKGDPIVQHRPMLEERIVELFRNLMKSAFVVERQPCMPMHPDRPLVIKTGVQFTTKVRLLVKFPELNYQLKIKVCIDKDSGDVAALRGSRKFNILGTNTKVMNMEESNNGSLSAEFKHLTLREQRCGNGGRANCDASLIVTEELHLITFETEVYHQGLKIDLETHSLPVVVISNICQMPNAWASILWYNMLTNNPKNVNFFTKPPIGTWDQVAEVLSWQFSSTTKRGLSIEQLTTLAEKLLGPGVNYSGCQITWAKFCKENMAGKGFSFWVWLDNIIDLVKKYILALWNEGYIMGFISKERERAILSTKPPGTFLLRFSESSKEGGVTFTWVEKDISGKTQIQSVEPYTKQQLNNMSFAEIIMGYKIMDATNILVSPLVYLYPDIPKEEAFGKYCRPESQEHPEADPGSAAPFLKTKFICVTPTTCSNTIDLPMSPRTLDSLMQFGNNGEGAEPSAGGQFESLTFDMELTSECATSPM", "test": "Degradation of mutated STAT3 proteins in cells", "format": "cell-based", "conditions": "DLD-1/STAT3 Y705F/Y705F cells, 1 μM, 24 hr"}, "mutated STAT3 proteins [5]": {"test_system": "mutated STAT3 proteins", "test": "Degradation of mutated STAT3 proteins in cells", "format": "cell-based, human"}, "mouse STAT3 protein": {"target": "mouse STAT3 protein (Mus musculus, UniProt P42227)", "sequence (P42227 whole entry)": "as the sequence (P42227 whole entry) above", "test": "Pharmacodynamics in mouse tissues", "format": "in vivo, CD-1 mice", "conditions": "single dose 100 mg/kg i.v.", "procedure,_shortened": "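Female outbred CD-1 mice received a single i.v. dose. At set time points, liver, spleen, heart and kidney were collected and analysed by immunoblotting.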"}, "[6]": {"test_system": "transcriptional activities of STAT1 or STAT5A/B", "test": "STAT1 and STAT5 dependent reporter cell lines", "format": "cell-based", "conditions": "STAT-dependent reporter cell lines", "procedure,_shortened": "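Reporter cells (1000–2000) were seeded in duplicate plates, one for luciferase and one for CellTiter-Glo viability. Test compound was added 4–6 hr later, and cells were cultured 24 or 48 hr. Firefly and Renilla luciferase were read, and signals were normalised to cell number from the viability plate.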"}, "[7]": {"test_system": "c-Myc; STAT3 Y705 phosphorylation", "test": "Immunoblotting of c-Myc and pSTAT3", "format": "cell-based, human", "conditions": "0.5 μM, 24 hr", "procedure,_shortened": "(§2)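 Treated cells were lysed in cell lysis buffer, resolved by SDS-PAGE, transferred to PVDF and probed by immunoblotting.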"}, "[8]": {"test_system": "STAT1, STAT4 and other STATs", "test": "Degradation of other STAT proteins in cells", "format": "cell-based, human", "procedure,_shortened": "as §2"}, "SU-DHL-1 xenograft": {"test_system": "SU-DHL-1 xenograft", "test": "SU-DHL-1 xenograft efficacy", "format": "in vivo, mice", "procedure,_shortened": "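NOD/SCID female mice were injected subcutaneously in 5 mg/ml Matrigel with MOLM-16 (3 × 10^6), SU-DHL-1 (1 × 10^7) or SUP-M2 (1 × 10^7) cells. At about 150 mm3, mice were size-matched and randomised. Test compound or vehicle (10% PEG400 + 90% PBS) was given on the indicated schedules. Tumours were measured 2–3 times weekly, with volume = length×width²/2. TGI was calculated from group medians.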"}, "[9]": {"test": "Toxicity in immune competent mice", "format": "in vivo, CD-1 female mice", "procedure,_shortened": "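Female CD-1 mice were given test compound i.v. at 50 or 100 mg/kg, or vehicle (10% PEG400 + 90% PBS), three times weekly for three weeks. Body weight was recorded 2–3 times per week. At the end, blood and major organs were taken for haematology, serum chemistry, organ coefficients and histology.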"}, "STAT1": {"target": "STAT1 (Homo sapiens, UniProt P42224)", "sequence (P42224 132-713)": "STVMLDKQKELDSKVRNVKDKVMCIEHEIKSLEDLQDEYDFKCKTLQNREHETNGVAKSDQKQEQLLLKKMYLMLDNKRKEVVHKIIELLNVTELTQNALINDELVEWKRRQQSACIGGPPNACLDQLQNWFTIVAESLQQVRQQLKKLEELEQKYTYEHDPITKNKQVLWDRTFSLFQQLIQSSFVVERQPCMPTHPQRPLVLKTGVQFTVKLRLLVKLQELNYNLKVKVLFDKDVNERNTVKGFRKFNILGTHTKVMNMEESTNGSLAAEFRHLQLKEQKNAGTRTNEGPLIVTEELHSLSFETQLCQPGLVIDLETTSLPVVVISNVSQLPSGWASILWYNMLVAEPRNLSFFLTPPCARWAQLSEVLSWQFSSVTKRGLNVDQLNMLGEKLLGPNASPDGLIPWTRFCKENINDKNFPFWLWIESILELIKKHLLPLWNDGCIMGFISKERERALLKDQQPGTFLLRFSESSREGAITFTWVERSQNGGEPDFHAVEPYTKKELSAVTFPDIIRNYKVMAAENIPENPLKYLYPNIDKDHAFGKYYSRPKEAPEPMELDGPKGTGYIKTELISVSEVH", "test": "Bio-Layer Interferometry binding, STAT1", "procedure,_shortened": "as §1"}, "STAT5B": {"target": "STAT5B (Homo sapiens, UniProt P51692)", "sequence (P51692 138-710)": "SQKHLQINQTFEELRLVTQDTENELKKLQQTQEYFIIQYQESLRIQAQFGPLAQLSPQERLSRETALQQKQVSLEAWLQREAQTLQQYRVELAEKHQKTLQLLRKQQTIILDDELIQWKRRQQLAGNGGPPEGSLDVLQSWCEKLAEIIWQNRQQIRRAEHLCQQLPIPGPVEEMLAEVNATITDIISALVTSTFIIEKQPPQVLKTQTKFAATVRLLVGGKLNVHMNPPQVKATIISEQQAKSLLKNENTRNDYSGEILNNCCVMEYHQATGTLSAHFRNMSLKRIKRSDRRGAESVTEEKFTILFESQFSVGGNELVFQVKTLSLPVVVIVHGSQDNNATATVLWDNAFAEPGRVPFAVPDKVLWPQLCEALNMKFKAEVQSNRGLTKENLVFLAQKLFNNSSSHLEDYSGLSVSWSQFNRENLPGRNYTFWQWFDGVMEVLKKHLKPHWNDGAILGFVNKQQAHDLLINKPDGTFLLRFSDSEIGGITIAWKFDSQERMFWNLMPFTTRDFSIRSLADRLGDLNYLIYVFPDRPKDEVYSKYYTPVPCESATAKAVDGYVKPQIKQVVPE", "test": "Bio-Layer Interferometry binding, STAT5B", "procedure,_shortened": "as §1"}, "STAT4": {"target": "STAT4 (Homo sapiens, UniProt Q14765)", "sequence (Q14765 133-705)": "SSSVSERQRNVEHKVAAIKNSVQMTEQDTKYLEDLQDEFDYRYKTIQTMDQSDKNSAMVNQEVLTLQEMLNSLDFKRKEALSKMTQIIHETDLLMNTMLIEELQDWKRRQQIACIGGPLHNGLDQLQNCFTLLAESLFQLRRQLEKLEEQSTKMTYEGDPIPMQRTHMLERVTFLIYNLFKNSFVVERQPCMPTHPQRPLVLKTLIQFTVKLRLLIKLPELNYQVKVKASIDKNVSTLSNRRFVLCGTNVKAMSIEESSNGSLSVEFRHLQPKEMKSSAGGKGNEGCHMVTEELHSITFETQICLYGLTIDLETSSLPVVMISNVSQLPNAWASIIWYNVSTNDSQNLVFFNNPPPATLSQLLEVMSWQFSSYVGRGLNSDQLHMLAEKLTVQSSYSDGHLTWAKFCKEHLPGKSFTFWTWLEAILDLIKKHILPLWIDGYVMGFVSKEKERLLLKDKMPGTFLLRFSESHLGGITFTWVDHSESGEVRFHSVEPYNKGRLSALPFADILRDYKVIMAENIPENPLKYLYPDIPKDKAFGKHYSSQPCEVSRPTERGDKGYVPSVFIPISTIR", "test": "Bio-Layer Interferometry binding, STAT4", "procedure,_shortened": "as §1"}, "STAT3 [10]": {"target": "T1, STAT3", "test": "Bio-Layer Interferometry binding, STAT3", "procedure,_shortened": "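Recombinant human STAT3 was biotinylated and binding measured by Bio-Layer Interferometry for Kd. Selectivity was taken from Kd values against other STATs.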"}, "STAT3 [11]": {"target": "T1, STAT3", "test": "Fluorescence polarization", "format": "binding", "procedure,_shortened": "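Competitive fluorescence polarisation assay. Recombinant STAT3 (25 nM) was premixed 5 min with 2.5 nM 5-FAM-labelled STAT3 SH2-domain ligand. The mix was added to serially diluted test compound and read after 1 hr at room temperature. Buffer: 50 mM NaCl, 10 mM HEPES pH 7.5, 1 mM EDTA, 0.01% Triton X-100, 2 mM DTT. IC50 came from nonlinear regression and was converted to Ki.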"}, "[12]": {"test_system": "IKZF1, IKZF3, CK1α, GSPT1", "test": "Immunoblotting of CRBN neo-substrates", "format": "cell-based, human", "conditions": "24 hr; SD-36 0.5 μM, lenalidomide 1 μM"}, "[13]": {"test": "Body weight and signs of toxicity in efficacy experiments", "format": "in vivo, mice", "conditions": "all efficacy experiments", "procedure,_shortened": "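Animal weights and signs of toxicity were recorded 2–3 times per week in NOD/SCID female mice with subcutaneous xenografts. Mice received test compound or vehicle (10% PEG400 + 90% PBS) on the indicated schedules.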"}, "[14]": {"conditions": "i.v. 50 and 100 mg/kg, three times a week for three weeks"}}, "data": [{"smiles": "NC(=O)CC[C@H](NC(=O)[C@@H]1CC[C@@H]2CCN(C(=O)CCCCCC#Cc3cccc4c3CN(C3CCC(=O)NC3=O)C4=O)C[C@H](NC(=O)c3cc4cc(C(F)(F)P(=O)(O)O)ccc4[nH]3)C(=O)N21)C(=O)NC(c1ccccc1)c1ccccc1", "note": "(stereo partly drawn) [SD-36, ((2-(((5S,8S,10aR)-8-(((S)-5-amino-1-(benzhydrylamino)-1,5-dioxopentan-2-yl)carbamoyl)-3-(8-(2-(2,6-dioxopiperidin-3-yl)-1-oxoisoindolin-4-yl)oct-7-ynoyl)-6-oxodecahydropyrrolo[1,2-a][1,5]diazocin-5-yl)carbamoyl)-1H-indol-5-yl)difluoromethyl)phosphonic acid]", "values": [{"measurement": "STAT3 protein level in MOLM-16 tumors, of controls", "setting": "STAT3 [1]; 4 days after a single dose", "result": "< 50", "unit": "%"}, {"measurement": "depletion of STAT3 protein in MOLM-16 and SU-DHL-1 tumors", "setting": "STAT3 [1]; single dose, 6 hr", "result": "near-complete depletion"}, {"measurement": "persistence of near-complete STAT3 depletion", "setting": "STAT3 [1]; single dose, MOLM-16 and SU-DHL-1 tumors", "result": "> 24", "unit": "h"}, {"measurement": "duration of reduced STAT3 protein level", "setting": "STAT3 [1]; single i.v. dose", "result": "> 4", "unit": "days"}, {"measurement": "STAT3 protein depleted in MOLM-16 tumors", "setting": "STAT3 [1]; single i.v. dose 25 mg/kg, 1 hr", "result": "> 80", "unit": "%"}, {"measurement": "Kd", "setting": "STAT6", "result": "> 10000", "unit": "nM"}, {"measurement": "STAT3 protein degradation in murine cells", "setting": "STAT3 protein", "result": "efficiently degraded"}, {"measurement": "DNA binding activity of STAT3", "setting": "[2]", "result": "abolishes"}, {"measurement": "apoptosis", "setting": "[3]", "result": "strong apoptotic cell death"}, {"measurement": "degradation of homozygous Y705F mutant STAT3", "setting": "mutated STAT3 proteins [4]", "result": "effectively degrades"}, {"measurement": "degradation of endogenous D661Y and K658R mutant STAT3", "setting": "mutated STAT3 proteins [5]; 1 μM, 24 hr", "result": "efficiently degrades"}, {"measurement": "degradation of STAT3 with mutations of Arg609 or Ser611/Ser613", "setting": "mutated STAT3 proteins [5]; transfected MDA-MB-231, 1 μM, 16 hr", "result": "resistant to degradation"}, {"measurement": "mouse STAT3 protein in liver, spleen, heart and kidney", "setting": "mouse STAT3 protein", "result": "profound and durable depletion"}, {"measurement": "transcriptional activities of STAT1 or STAT5A/B", "setting": "[6]", "result": "minimal effect"}, {"measurement": "expression of c-Myc", "setting": "[7]", "result": "reduced"}, {"measurement": "effect on other STATs", "setting": "[8]; MOLM-16 and SU-DHL-1 cells", "result": "without effect on other STATs"}, {"measurement": "degradation of STAT1, STAT4 and other STATs", "setting": "[8]; human PBMCs, 24 hr", "result": "failed to degrade"}, {"measurement": "tumor growth inhibited compared to the vehicle control", "setting": "SU-DHL-1 xenograft; 50 mg/kg weekly", "result": 50, "unit": "%"}, {"measurement": "tumor response", "setting": "SU-DHL-1 xenograft; 100 mg/kg on day 1, 3 and 5 per week", "result": "complete tumor regression"}, {"measurement": "tumor response", "setting": "SU-DHL-1 xenograft; 100 mg/kg weekly", "result": "rapid and complete tumor regression"}, {"measurement": "tumors completely regressed", "setting": "SU-DHL-1 xenograft; 100 mg/kg weekly, after 2 doses, by day 12", "result": "7 out of 7"}, {"measurement": "mice with no tumor returning", "setting": "SU-DHL-1 xenograft; 100 mg/kg weekly, day 122, >100 days after the last dosing", "result": "6 out of 7"}, {"measurement": "tumor growth", "setting": "SU-DHL-1 xenograft; 25 and 50 mg/kg on day 1, 3 and 5 per week", "result": "effectively inhibited tumor growth"}, {"measurement": "tumor volume reduced", "setting": "SU-DHL-1 xenograft; single dose 100 mg/kg, day 6", "result": 80, "unit": "%"}, {"measurement": "numbers of neutrophils and platelets", "setting": "[9]; 100 mg/kg, three times a week for three weeks", "result": "slightly increased"}, {"measurement": "creatinine, blood urea nitrogen, calcium, albumin and total blood protein", "setting": "[9]; data not shown", "result": "no significant effect"}, {"measurement": "counts of red or white blood cells, lymphocytes, monocytes or eosinophils", "setting": "[9]; [14]", "result": "no significant changes"}, {"measurement": "systemic toxicity by body weight, organ coefficient and hematology", "setting": "[9]; [14]", "result": "no obvious systemic toxicity"}, {"measurement": "histology of mouse tissues", "setting": "[9]; mouse, in vivo", "result": "no significant effects"}, {"measurement": "body weight", "setting": "[9]; reversible one week after withdrawal", "result": "moderate body weight gain"}, {"measurement": "Kd", "setting": "STAT1", "result": "1000 to 2000", "unit": "nM"}, {"measurement": "Kd", "setting": "STAT5B", "result": "> 10000", "unit": "nM"}, {"measurement": "Kd", "setting": "STAT4", "result": "1000 to 2000", "unit": "nM"}, {"measurement": "Kd", "setting": "STAT3 [10]", "result": "~50", "unit": "nM"}, {"measurement": "binding selectivity for STAT3 over STAT1 and STAT4", "setting": "STAT3 [10]; BLI Kd", "result": "approximately 20 fold"}, {"measurement": "Ki", "setting": "STAT3 [11]", "result": 11, "unit": "nM"}, {"measurement": "levels of IKZF1, IKZF3 and CK1α", "setting": "[12]", "result": "very modest effect"}, {"measurement": "protein levels of GSPT1", "setting": "[12]", "result": "not affected"}, {"measurement": "weight loss or other signs of toxicity", "setting": "[13]", "result": "no significant weight loss"}]}]}
